Test results as given in ChEMBL document CHEMBL1155526, “Discovery of a potent, orally active 11beta-hydroxysteroid dehydrogenase type 1 inhibitor for clinical study: identification of (S)-2-((1S,2S,4R)-bicyclo[2.2.1]heptan-2-ylamino)-5-isopropyl-5-methylthiazol-4(5H)-one (AMG 221)” (J Med Chem, 2010).
The source made the active and inactive calls. No cut-off for these calls is given here.

How the values were obtained:
Rattus norvegicus [1] = test: Metabolic epimerization in Sprague-Dawley rat assessed as formation of [R]-2-((1S,2S,4R)-bicyclo[2.2.1]heptan-2-ylamino)-5-5iospropylthiazol-4(5H)-one at 10 mg/kg up to 24 hrs by LC-MS/MS analysis; settings: in vivo
Rattus norvegicus [2] = test: Metabolic epimerization in Sprague-Dawley rat assessed as formation of [R]-2-((1S,2S,4R)-bicyclo[2.2.1]heptan-2-ylamino)-5-5iospropylthiazol-4(5H)-one at 10 mg/kg, po up to 24 hrs by LC-MS/MS analysis; type: ADME, organism-based; parameters: dose 10 mg/kg, route oral; settings: in vivo
Outline: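 Sprague-Dawley rats (n = 2/group) dosed orally at 10 mg/kg. Plasma taken predose and at intervals up to 24 h. Diastereomers separated by HPLC, quantified by positive-ion ESI MS/MS with single ion monitoring. AUC ratio of epimer to parent calculated.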

Mus musculus [3] = test: Antidiabetic activity in diet-induced obese mouse assessed as mild improvement of glucose tolerance at 25 to 50 mg/kg, po BID for 13 days measured on day 14 after 12 hrs of fasting by glucose tolerance test
[4] = Terminal half life in Sprague-Dawley rat at 2 mg/kg, iv or 10 mg/kg, po; settings: in vivo, read-out: beta t1/2 (converted)
Mus musculus [5] = test: Antiobesity activity in po dosed diet-induced obese mouse assessed as decrease in body weight administered via gavage BID for 13 days measured after day 13; type: functional, organism-based
Outline: (§1)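 Male C57BL/6 mice on high-fat diet from 3 weeks of age for 12 weeks (DIO), grouped n = 11-12 by pretreatment glucose and body weight. Oral gavage 25 or 50 mg/kg b.i.d. (half dose morning, half afternoon) or vehicle (0.1% Tween-80, 0.5% CMC in water) for 13-14 days. Fed blood glucose by glucose meter, plasma insulin by radioimmunoassay, body weight at study end.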

[6] = Volume of distribution at steady state in Beagle dog at 3 mg/kg, iv or 10 mg/kg, po; settings: in vivo, read-out: Vdss
Mus musculus [7] = test: Ex vivo inhibition of 11beta-HSD1 in high fat diet-fed C57BL/6 mouse inguinal fat at 15 mg/kg, po measured at 8 hrs by ELISA; type: functional; settings: C57BL/6, 8 h
Mus musculus [8] = test: Ex vivo inhibition of 11beta-HSD1 in high fat diet-fed C57BL/6 mouse inguinal fat at 5 mg/kg, po measured at 4 hrs by ELISA; type: functional; settings: C57BL/6, 4 h
[9] = Metabolic stability in liver microsomes; type: ADME, Microsome
[10] = Bioavailability in Sprague-Dawley rat at 2 mg/kg, iv or 10 mg/kg, po; settings: in vivo
[11] = Bioavailability in cynomolgus monkey at 2 mg/kg, iv or 10 mg/kg, po; settings: in vivo
Mus musculus [12] = test: Antidiabetic activity in diet-induced obese mouse assessed as decrease in plasma insulin level at 25 to 50 mg/kg, po administered via gavage BID for 13 days measured after day 13 by glucose tolerance test; type: functional, organism-based
Outline: as §1

[13] = Terminal half life in CD1 mouse at 5 mg/kg, iv or 30 mg/kg, po; type: ADME, organism-based; settings: in vivo, read-out: beta t1/2 (converted)
Outline: (§2)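 iv: mouse 5, rat 2, dog 3, monkey 2 mg/kg in 10% dimethylacetamide/23% water/67% PEG 400. po: mouse 30, rat 10, monkey 10 mg/kg in 0.1% Tween-80/0.5% CMC in water; dog 10 mg/kg in the iv vehicle. Plasma sampled at various time points for drug levels. Half-life is terminal.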

[14] = Terminal half life in Beagle dog at 3 mg/kg, iv or 10 mg/kg, po; settings: in vivo, read-out: beta t1/2 (converted)
Mus musculus [15] = test: Ex vivo inhibition of 11beta-HSD1 in high fat diet-fed C57BL/6 mouse inguinal fat at 50 mg/kg, po measured at 4 hrs by ELISA; type: functional; settings: C57BL/6, 4 h
[16] = Bioavailability in Beagle dog at 3 mg/kg, iv or 10 mg/kg, po; settings: in vivo
Cytochrome P450 2C19 = Cytochrome P450 2C19 (Homo sapiens, UniProt P33261); test: Inhibition of CYP2C19; type: ADME
Cytochrome P450 2C19, sequence (P33261 whole entry): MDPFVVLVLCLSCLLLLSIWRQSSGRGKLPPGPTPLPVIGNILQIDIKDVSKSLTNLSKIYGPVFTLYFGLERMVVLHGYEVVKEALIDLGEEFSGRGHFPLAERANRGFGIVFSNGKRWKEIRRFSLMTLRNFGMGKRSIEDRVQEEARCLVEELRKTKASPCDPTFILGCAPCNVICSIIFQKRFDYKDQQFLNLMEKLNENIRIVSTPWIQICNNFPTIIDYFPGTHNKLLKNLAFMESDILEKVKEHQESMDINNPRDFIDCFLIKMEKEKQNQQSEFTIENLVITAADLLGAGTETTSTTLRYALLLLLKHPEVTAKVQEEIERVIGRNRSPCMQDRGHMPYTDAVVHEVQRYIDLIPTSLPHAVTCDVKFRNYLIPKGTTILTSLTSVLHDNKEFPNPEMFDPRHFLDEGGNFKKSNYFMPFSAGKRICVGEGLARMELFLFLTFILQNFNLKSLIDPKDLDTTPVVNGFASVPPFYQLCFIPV

[17] = biological target: T1, 11-beta-hydroxysteroid dehydrogenase type 2 (Homo sapiens, UniProt P80365); test: Inhibition of 11beta-HSD2
T1 sequence (P80365 whole entry): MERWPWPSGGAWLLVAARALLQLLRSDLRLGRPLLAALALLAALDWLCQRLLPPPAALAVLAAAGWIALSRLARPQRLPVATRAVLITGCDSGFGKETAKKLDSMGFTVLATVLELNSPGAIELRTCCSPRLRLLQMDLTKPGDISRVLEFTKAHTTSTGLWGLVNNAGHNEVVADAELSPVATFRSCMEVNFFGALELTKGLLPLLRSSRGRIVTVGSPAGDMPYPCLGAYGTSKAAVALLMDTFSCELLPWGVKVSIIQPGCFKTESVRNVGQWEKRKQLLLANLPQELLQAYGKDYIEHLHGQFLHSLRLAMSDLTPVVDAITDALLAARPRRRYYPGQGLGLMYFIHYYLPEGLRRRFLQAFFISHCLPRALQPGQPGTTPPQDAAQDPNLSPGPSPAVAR

Mus musculus [18] = test: Ex vivo inhibition of 11beta-HSD1 in high fat diet-fed C57BL/6 mouse inguinal fat at 15 mg/kg, po measured at 4 hrs by ELISA; type: functional; settings: C57BL/6, 4 h
Mus musculus [19] = test: Antidiabetic activity in diet-induced obese mouse assessed as decrease in fed blood glucose level at 25 to 50 mg/kg, po administered via gavage BID for 13 days measured after day 13 by glucose tolerance test; type: functional, organism-based
Outline: as §1

[20] = Clearance in Sprague-Dawley rat at 2 mg/kg, iv or 10 mg/kg, po; settings: in vivo
Cytochrome P450 2D6 = Cytochrome P450 2D6 (Homo sapiens, UniProt P10635); test: Inhibition of CYP2D6; type: ADME
Cytochrome P450 2D6, sequence (P10635 whole entry): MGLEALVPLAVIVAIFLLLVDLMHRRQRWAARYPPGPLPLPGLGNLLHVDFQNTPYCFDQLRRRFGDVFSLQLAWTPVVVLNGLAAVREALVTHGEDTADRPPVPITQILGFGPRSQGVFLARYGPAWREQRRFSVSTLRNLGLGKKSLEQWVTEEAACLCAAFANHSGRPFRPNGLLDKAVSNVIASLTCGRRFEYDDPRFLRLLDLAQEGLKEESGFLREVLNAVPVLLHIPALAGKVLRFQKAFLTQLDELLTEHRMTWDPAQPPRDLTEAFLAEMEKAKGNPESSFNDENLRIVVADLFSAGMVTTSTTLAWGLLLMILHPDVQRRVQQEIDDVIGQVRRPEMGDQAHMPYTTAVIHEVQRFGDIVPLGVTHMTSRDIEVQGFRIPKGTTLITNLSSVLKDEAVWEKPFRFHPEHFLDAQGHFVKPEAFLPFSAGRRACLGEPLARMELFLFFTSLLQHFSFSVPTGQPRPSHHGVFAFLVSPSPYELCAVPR

[21] = Volume of distribution at steady state in cynomolgus monkey at 2 mg/kg, iv or 10 mg/kg, po; settings: in vivo, read-out: Vdss
[22] = Terminal half life in cynomolgus monkey at 2 mg/kg, iv or 10 mg/kg, po; settings: in vivo, read-out: beta t1/2 (converted)
[23] = Bioavailability in CD1 mouse at 5 mg/kg, iv or 30 mg/kg, po; type: ADME, organism-based; settings: in vivo
Outline: as §2

[24] = Clearance in Beagle dog at 3 mg/kg, iv or 10 mg/kg, po; settings: in vivo
[25] = Clearance in cynomolgus monkey at 2 mg/kg, iv or 10 mg/kg, po; settings: in vivo
Cytochrome P450 2C9 = Cytochrome P450 2C9 (Homo sapiens, UniProt P11712); test: Inhibition of CYP2C9; type: ADME
Cytochrome P450 2C9, sequence (P11712 whole entry): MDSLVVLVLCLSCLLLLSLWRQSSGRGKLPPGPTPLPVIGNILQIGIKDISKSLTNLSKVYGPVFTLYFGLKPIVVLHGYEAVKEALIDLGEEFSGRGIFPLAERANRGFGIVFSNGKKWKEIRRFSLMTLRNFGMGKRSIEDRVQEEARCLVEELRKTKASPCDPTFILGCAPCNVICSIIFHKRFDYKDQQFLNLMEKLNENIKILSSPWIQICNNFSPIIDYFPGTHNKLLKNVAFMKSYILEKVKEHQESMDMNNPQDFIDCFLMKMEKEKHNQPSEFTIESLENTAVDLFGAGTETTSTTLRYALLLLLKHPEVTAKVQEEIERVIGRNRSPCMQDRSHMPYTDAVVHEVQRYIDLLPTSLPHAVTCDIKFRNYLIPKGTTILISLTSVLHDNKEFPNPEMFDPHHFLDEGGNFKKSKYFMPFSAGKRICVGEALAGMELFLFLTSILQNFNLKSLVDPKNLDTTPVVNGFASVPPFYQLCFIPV

Mus musculus [26] = test: Ex vivo inhibition of 11beta-HSD1 in high fat diet-fed C57BL/6 mouse inguinal fat at 5 mg/kg, po measured at 8 hrs by ELISA; type: functional; settings: C57BL/6, 8 h
Glucocorticoid receptor = biological target: T2, Glucocorticoid receptor (Homo sapiens, UniProt P04150); test: Inhibition of glucocorticoid receptor
T2 sequence (P04150 whole entry): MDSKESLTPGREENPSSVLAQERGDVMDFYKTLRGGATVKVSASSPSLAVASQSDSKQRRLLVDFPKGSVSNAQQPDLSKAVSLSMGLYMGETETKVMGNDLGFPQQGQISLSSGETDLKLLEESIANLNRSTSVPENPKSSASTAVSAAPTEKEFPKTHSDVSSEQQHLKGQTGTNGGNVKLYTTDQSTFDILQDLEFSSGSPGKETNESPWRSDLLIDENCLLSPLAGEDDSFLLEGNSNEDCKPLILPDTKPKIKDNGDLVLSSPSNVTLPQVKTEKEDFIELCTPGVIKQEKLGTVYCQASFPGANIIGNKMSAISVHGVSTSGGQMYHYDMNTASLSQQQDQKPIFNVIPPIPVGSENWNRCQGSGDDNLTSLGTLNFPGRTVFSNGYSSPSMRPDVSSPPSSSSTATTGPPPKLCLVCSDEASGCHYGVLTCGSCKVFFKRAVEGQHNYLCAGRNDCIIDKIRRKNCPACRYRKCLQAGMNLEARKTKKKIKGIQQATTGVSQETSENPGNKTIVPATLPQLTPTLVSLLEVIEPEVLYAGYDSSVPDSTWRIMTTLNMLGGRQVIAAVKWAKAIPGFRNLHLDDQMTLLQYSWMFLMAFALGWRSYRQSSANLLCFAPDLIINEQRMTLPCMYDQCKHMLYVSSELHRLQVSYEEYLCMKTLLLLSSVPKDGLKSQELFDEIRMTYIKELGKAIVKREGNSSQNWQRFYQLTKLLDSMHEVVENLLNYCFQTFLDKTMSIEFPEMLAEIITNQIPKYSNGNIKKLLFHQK

Cytochrome P450 3A4 = Cytochrome P450 3A4 (Homo sapiens, UniProt P08684); test: Inhibition of CYP3A4; type: ADME
Cytochrome P450 3A4, sequence (P08684 whole entry): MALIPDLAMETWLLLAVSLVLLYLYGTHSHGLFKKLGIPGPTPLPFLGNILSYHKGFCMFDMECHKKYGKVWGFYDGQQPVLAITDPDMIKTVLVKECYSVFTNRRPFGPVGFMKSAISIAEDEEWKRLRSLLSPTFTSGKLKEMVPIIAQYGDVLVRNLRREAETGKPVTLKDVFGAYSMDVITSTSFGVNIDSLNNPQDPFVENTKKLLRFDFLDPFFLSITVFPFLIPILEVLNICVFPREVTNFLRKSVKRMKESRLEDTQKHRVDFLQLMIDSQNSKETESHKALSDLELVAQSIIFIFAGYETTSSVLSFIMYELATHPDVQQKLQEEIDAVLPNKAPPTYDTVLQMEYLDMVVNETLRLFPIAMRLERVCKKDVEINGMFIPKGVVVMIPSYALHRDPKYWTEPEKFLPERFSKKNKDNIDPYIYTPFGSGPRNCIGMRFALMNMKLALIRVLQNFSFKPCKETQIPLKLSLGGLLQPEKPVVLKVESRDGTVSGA

[27] = Clearance in CD1 mouse at 5 mg/kg, iv or 30 mg/kg, po; type: ADME, organism-based; settings: in vivo
Outline: as §2

Mus musculus [28] = test: Ex vivo inhibition of 11beta-HSD1 in high fat diet-fed C57BL/6 mouse inguinal fat at 50 mg/kg, po measured at 8 hrs by ELISA; type: functional; settings: C57BL/6, 8 h
[29] = Volume of distribution at steady state in CD1 mouse at 5 mg/kg, iv or 30 mg/kg, po; type: ADME, organism-based; settings: in vivo, read-out: Vdss
Outline: as §2

Cytochrome P450 1A2 = biological target: T3, Cytochrome P450 1A2 (Homo sapiens, UniProt P05177); test: Inhibition of CYP1A2; type: ADME
T3 sequence (P05177 whole entry): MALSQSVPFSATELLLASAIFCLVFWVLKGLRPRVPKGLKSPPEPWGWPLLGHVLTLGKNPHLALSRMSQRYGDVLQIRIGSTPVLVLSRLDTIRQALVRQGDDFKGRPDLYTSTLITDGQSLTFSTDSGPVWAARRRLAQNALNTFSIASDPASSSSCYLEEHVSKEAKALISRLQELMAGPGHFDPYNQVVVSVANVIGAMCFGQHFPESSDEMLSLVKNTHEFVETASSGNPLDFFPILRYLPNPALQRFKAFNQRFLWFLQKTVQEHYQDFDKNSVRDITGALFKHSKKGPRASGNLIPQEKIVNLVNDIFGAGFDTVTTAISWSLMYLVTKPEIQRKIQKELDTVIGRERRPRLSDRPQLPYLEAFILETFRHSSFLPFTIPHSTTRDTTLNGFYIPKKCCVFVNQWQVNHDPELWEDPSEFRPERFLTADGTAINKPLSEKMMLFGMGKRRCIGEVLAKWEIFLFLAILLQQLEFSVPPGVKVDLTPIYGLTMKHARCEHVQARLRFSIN

Mus musculus [30] = test: Antidiabetic activity in diet-induced obese mouse assessed as improvement of glucose tolerance at 5 mg/kg, QD for 13 days measured on day 14 after 12 hrs of fasting by glucose tolerance test
Mus musculus [31] = test: Antidiabetic activity in diet-induced obese mouse assessed as decrease in plasma insulin level at 5 mg/kg administered QD via high fat-diet for 13 days measured after day 13 by glucose tolerance test; type: functional, organism-based; parameters: dose 5 mg/kg
Outline: (§3)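 DIO male C57BL/6 mice (12 weeks high-fat diet), n = 11-12 per group. Rosiglitazone given in the high-fat chow at ~5 mg/kg/day for 13 or 14 days. Fed blood glucose by glucose meter and plasma insulin by radioimmunoassay before and at end of treatment. Body weight taken at end of treatment.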

Mus musculus [32] = test: Antidiabetic activity in diet-induced obese mouse assessed as decrease in fed blood glucose level at 5 mg/kg administered QD via high fat-diet for 13 days measured after day 13 by glucose tolerance test; type: functional, organism-based; parameters: dose 5 mg/kg
Outline: as §3

Mus musculus [33] = test: Antiobesity activity in diet-induced obese mouse assessed as decrease in body weight at 5 mg/kg administered QD via high fat-diet for 13 days measured after day 13; type: functional, organism-based; parameters: dose 5 mg/kg
Outline: as §3

Compound: CC(C)[C@@H]1SC(N[C@H]2C[C@@H]3CC[C@H]2C3)=NC1=O
- Activity (Rattus norvegicus [1]): 39%
- Activity (Rattus norvegicus [2]): 39%

Compound: CC(C)[C@]1(C)SC(N[C@H]2C[C@@H]3CC[C@H]2C3)=NC1=O
- Activity (Mus musculus [3]): Active
- half-life [4]: 41.5 h
- inhibition (Mus musculus [5]): Dose-dependent effect
- Vd [6]: 1.02 L/kg
- inhibition in vivo at 15 mg/kg (Mus musculus [7]): 36%
- inhibition in vivo at 5 mg/kg (Mus musculus [8]): 33%
- Km [9]: > 100 µM
- bioavailability [10]: 34%
- bioavailability [11]: 7%
- inhibition (Mus musculus [12]): Active
- half-life [13]: 15.6 h
- half-life [14]: 8.1 h
- inhibition in vivo at 50 mg/kg (Mus musculus [15]): 47%
- bioavailability [16]: 50%
- IC50 (Cytochrome P450 2C19): > 15 µM
- IC50 [17]: > 10 µM
- inhibition in vivo at 15 mg/kg (Mus musculus [18]): 55%
- inhibition (Mus musculus [19]): Active
- clearance [20]: 1.36 L/h/kg
- IC50 (Cytochrome P450 2D6): > 15 µM
- Vd [21]: 0.98 L/kg
- half-life [22]: 0.6 h
- bioavailability [23]: 54%
- clearance [24]: 0.94 L/h/kg
- clearance [25]: 1.89 L/h/kg
- IC50 (Cytochrome P450 2C9): > 15 µM
- inhibition in vivo at 5 mg/kg (Mus musculus [26]): 10%
- IC50 (Glucocorticoid receptor): > 10 µM
- IC50 (Cytochrome P450 3A4): > 15 µM
- clearance [27]: 3.16 L/h/kg
- inhibition in vivo at 50 mg/kg (Mus musculus [28]): 39%
- Vd [29]: 1 L/kg
- IC50 (Cytochrome P450 1A2): > 15 µM

Compound: CN(CCOc1ccc(CC2SC(=O)NC2=O)cc1)c1ccccn1 (centres undefined)
- Activity (Mus musculus [30]): inactive
- inhibition (Mus musculus [31]): Active
- inhibition (Mus musculus [32]): Active
- inhibition (Mus musculus [33]): inactive
